The source of these data is publication PMC7315603 (ACS Omega, 2020).

The IC50 is the concentration at which inhibition is half-maximal. What is called fraction remaining is what is left of the initial amount, in per cent. Low readings indicate more turnover, high ones less turnover. Usually kinetic solubility stands for solubility judged after dilution from a stock solution rather than from solid.

Converted amounts (≈) assume the structure as drawn. “And” between values parts separate entries of the source, which are not always exact repeats. Equal values may be shown once. Read-outs that look alike come from different tables or passages of the source. Where a SMILES comes first, the peptide text is derived from it. [ ]: non-standard residue; d: D form. dPhe(4-Cl) = N[C@H](Cc1ccc(Cl)cc1)C(=O)O; aIle = CC[C@@H](C)[C@H](N)C(=O)O; dPhLac = O=C(O)[C@H](O)Cc1ccccc1; Sar = CNCC(=O)O

In series [1] the test system is P. falciparum strain 3D7. Nature of the series: microbe, parasite or virus in culture. Particulars: Plasmodium falciparum, 3D7, read-out: IC50 (P. falciparum 3D7).
A short description of series [2]: Intrinsic microsomal clearance, mouse liver microsomes. It is filed as in vitro ADME. Particulars: for intrinsic microsomal clearance (Clint), mouse: mouse liver microsomes. In general terms: Microsomes from liver hold many membrane-bound enzymes, among them those of drug oxidation.
Series [3] can be described thus: Plasma stability, human plasma. The conditions noted are these: 2 h incubation at 37 °C. The series is classed as in vitro ADME. The method, boiled down: (§1)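 Test compound incubated in human or mouse plasma for 2 h at 37 °C. The amount of compound remaining afterward was quantified and reported as percent remaining.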
Another series has as its system M. tuberculosis H37Rv. The conditions noted are these: drug-susceptible Mtb H37Rv; 6 days + 48 h resazurin. In general terms: Resazurin is reduced to fluorescent resorufin, in cell work by metabolically active cells.
Another series addresses human serum albumin (Homo sapiens, UniProt P02768). Nature of the series: Human serum albumin binding. It is filed as in vitro ADME.
The subject of series [4] is P. falciparum strain 3D7. Particulars: strain 3D7, 3 h.
Series [5] in a line: Intrinsic microsomal clearance, human liver microsomes. It is filed as in vitro ADME. The conditions noted are these: for intrinsic microsomal clearance (Clint), human: human liver microsomes.
The next series has as its system Mycobacterium vaccae. Description: MIC against Mycobacterium vaccae, microplate alamar blue broth dilution assay. It is filed as cell-based.
Series [6] in a line: Plasma stability, mouse plasma. The series is classed as in vitro ADME. The method, boiled down:
as §1

Series [7] in a line: Kinetic aqueous solubility. The series is classed as physicochemical.
The next series has as its system M. tuberculosis H37Ra. Particulars: natural product; cited from earlier work.
A further series relates to Plasmodium falciparum. Particulars: natural product; cited from earlier work.

human serum albumin, sequence (P02768 25-609): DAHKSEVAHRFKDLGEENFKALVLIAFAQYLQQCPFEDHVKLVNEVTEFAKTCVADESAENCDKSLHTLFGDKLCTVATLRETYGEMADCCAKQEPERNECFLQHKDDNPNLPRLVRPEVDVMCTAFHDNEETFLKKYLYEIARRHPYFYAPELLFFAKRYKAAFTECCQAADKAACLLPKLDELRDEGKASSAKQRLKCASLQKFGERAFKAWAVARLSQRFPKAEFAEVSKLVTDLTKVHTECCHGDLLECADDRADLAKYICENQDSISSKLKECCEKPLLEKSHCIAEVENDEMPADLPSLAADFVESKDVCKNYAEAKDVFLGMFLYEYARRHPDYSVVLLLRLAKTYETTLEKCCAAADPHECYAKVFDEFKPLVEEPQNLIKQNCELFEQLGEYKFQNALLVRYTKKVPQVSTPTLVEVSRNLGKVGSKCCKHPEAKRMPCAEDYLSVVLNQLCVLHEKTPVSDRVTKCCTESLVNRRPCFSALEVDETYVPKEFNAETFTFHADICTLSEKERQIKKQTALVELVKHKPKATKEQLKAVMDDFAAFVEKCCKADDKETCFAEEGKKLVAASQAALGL

For `CCN(CC)CCCC(C)Nc1ccnc2cc(Cl)ccc12` (centres unmarked) [CQ, chloroquine], the IC50 in the series with P. falciparum strain 3D7 [1] came out at 0.005 µM.
In turn, `CC[C@@H](C)[C@@H]1NC(=O)[C@@H](Cc2ccccc2)OC(=O)CN(C)C(=O)[C@H]([C@H](C)CC)NC(=O)[C@@H](Cc2ccccc2)OC(=O)CN(C)C1=O` [Compound 9] (cyclo([Sar][dPhLac][aIle][Sar][dPhLac][aIle])) registered an IC50 of over 100 µM. Further, in [2], the “stability in mouse microsomes (in words)” value was “low stability” and the “intrinsic microsomal clearance (Clint), mouse” value is recorded as 38.3 mL/(min g) tissue. The “plasma stability (% remaining), human plasma” value in series [3] is reported as 103%. For the same compound, the “MIC (Mtb H37Rv)” value in the series with M. tuberculosis H37Rv is over 80 µM. Besides, the “% human serum albumin binding (%HSA)” value at human serum albumin worked out at 88%. This compound also came in with a concentration for half-maximal inhibition (IC50) in the series on P. falciparum strain 3D7 [4] of 2.3 µM. Moreover, in series [5], the “stability in human microsomes (in words)” value is reported as “moderate stability” and the “intrinsic microsomal clearance (Clint), human” value is 46.53 mL/(min g) tissue. In addition, in the series on Mycobacterium vaccae, the “MIC (M. vaccae)” value is 18.8 µM (≈ 12.5 µg/mL). Also, the amount remaining at 2 h in [6] worked out at 18%. In series [7], this compound returned a kinetic solubility of over 180 µg/mL.
In series [7], `CC(C)C[C@@H]1NC(=O)[C@@H](Cc2ccccc2)OC(=O)CN(C)C(=O)[C@H](CC(C)C)NC(=O)[C@@H](Cc2ccccc2)OC(=O)CN(C)C1=O` [Compound 10] (cyclo(L[Sar][dPhLac]L[Sar][dPhLac])) showed a kinetic solubility of over 180 µg/mL.
In the case of `CC(C)[C@@H]1NC(=O)[C@@H](Cc2ccccc2)OC(=O)CN(C)C(=O)[C@H](C(C)C)NC(=O)[C@@H](Cc2ccccc2)OC(=O)CN(C)C1=O` [Compound 11] (cyclo([Sar][dPhLac]V[Sar][dPhLac]V)), the IC50 was over 100 µM. Further, in the series on P. falciparum strain 3D7 [4], the IC50 is 7.5 µM. This compound also came in with a solubility (kinetic) in series [7] of 80 µg/mL (≈ 126 µM).
Turning to `CN1CC(=O)O[C@H](Cc2ccccc2)C(=O)NCC(=O)N(C)CC(=O)O[C@H](Cc2ccccc2)C(=O)NCC1=O` [Compound 12] (cyclo(G[Sar][dPhLac]G[Sar][dPhLac])), the IC50 was over 100 µM. The “intrinsic microsomal clearance (Clint), mouse” value in [2] is reported as 52.00 mL/(min g) tissue. In addition, the “% human serum albumin binding (%HSA)” value at human serum albumin is listed as 54.7%. Also, the IC50 with P. falciparum strain 3D7 [4] turned out to be 20.1 µM. Also, the “intrinsic microsomal clearance (Clint), human” value in series [5] was 34.00 mL/(min g) tissue. In series [6], this compound had a share remaining at 2 h of 0%. The solubility (kinetic) in series [7] turned out to be 81 µg/mL (≈ 147 µM).
The compound `CC[C@H](C)[C@@H]1NC(=O)[C@@H](Cc2ccccc2)OC(=O)CNC(=O)[C@H]([C@@H](C)CC)NC(=O)[C@@H](Cc2ccccc2)OC(=O)CNC1=O` [Compound 13] (cyclo(G[dPhLac]IG[dPhLac]I)) gave an IC50 of over 100 µM. In [2], the “intrinsic microsomal clearance (Clint), mouse” value is on record as 65.90 mL/(min g) tissue. The “% human serum albumin binding (%HSA)” value on human serum albumin is 91.02%. The IC50 in the series with P. falciparum strain 3D7 [4] turned out to be 13.8 µM. Besides, in series [5], the “intrinsic microsomal clearance (Clint), human” value is given as 32.80 mL/(min g) tissue. Also, in [6], the fraction remaining at 2 h was found to be 0%. In series [7], the kinetic solubility was 6 µg/mL (≈ 9.42 µM).
As to `CC(C)[C@@H]1NC(=O)[C@@H](Cc2ccccc2)NC(=O)CN(C)C(=O)[C@H](C(C)C)NC(=O)[C@@H](Cc2ccccc2)NC(=O)CN(C)C1=O` [Compound 15] (cyclo([Sar][dF]V[Sar][dF]V)), the IC50 is over 100 µM. In series [2], the “intrinsic microsomal clearance (Clint), mouse” value is listed as 7.52 mL/(min g) tissue. Moreover, in the series on P. falciparum strain 3D7 [4], the IC50 worked out at 7.7 µM. Also, the “intrinsic microsomal clearance (Clint), human” value in series [5] was 3.60 mL/(min g) tissue.
`CC[C@@H](C)[C@@H]1NC(=O)[C@@H](Cc2ccccc2)NC(=O)CN(C)C(=O)[C@H]([C@H](C)CC)NC(=O)[C@@H](Cc2ccccc2)NC(=O)CN(C)C1=O` [Compound 16] (cyclo([Sar][dF][aIle][Sar][dF][aIle])) yielded an IC50 of over 100 µM. Also, the “intrinsic microsomal clearance (Clint), mouse” value in series [2] is 47.71 mL/(min g) tissue. In addition, half-maximal inhibition in the series on P. falciparum strain 3D7 [4] (IC50) was put at 2.2 µM. Also, the “intrinsic microsomal clearance (Clint), human” value in series [5] is reported as 18.90 mL/(min g) tissue.
For `CC[C@@H](C)[C@@H]1NC(=O)[C@@H](Cc2ccc(Cl)cc2)NC(=O)CN(C)C(=O)[C@H]([C@H](C)CC)NC(=O)[C@@H](Cc2ccc(Cl)cc2)NC(=O)CN(C)C1=O` [Compound 17] (cyclo([Sar][dPhe(4-Cl)][aIle][Sar][dPhe(4-Cl)][aIle])), it took 26 µM to reach half-maximal inhibition (IC50). For the same compound, the “% human serum albumin binding (%HSA)” value at human serum albumin was 95% and 95.24%. Moreover, the midpoint of inhibition in the series with P. falciparum strain 3D7 [4], the IC50, lay at 1.8 µM. The compound also yielded a kinetic solubility in [7] of 34 µg/mL (≈ 46.5 µM).
`CC[C@@H](C)[C@@H]1NC(=O)[C@@H](Cc2ccc(OC)cc2)NC(=O)CN(C)C(=O)[C@H]([C@H](C)CC)NC(=O)[C@@H](Cc2ccc(OC)cc2)NC(=O)CN(C)C1=O` [Compound 18] (cyclo([Sar][dY](Me)[aIle][Sar][dY](Me)[aIle])) returned a concentration for half-maximal inhibition (IC50) of over 100 µM. Further, the “intrinsic microsomal clearance (Clint), mouse” value in [2] is recorded as 13.25 mL/(min g) tissue. At human serum albumin, the “% human serum albumin binding (%HSA)” value is 77.2%. In the series on P. falciparum strain 3D7 [4], the IC50 came to 4.1 µM. For the same compound, the “intrinsic microsomal clearance (Clint), human” value in series [5] is 8.18 mL/(min g) tissue. In addition, in series [7], the kinetic solubility is 124 µg/mL (≈ 172 µM).
On to `CC[C@@H](C)[C@@H]1NC(=O)[C@@H](CC(C)C)NC(=O)CN(C)C(=O)[C@H]([C@H](C)CC)NC(=O)[C@@H](CC(C)C)NC(=O)CN(C)C1=O` [Compound 19] (cyclo([dL][aIle][Sar][dL][aIle][Sar])), for which the “intrinsic microsomal clearance (Clint), mouse” value in [2] is recorded as 5.79 mL/(min g) tissue. Besides, the “% human serum albumin binding (%HSA)” value on human serum albumin was 37% and 37.15%. In addition, the “intrinsic microsomal clearance (Clint), human” value in [5] is 6.07 mL/(min g) tissue. In [6], the fraction remaining at 2 h is 88%. Besides, in series [7], the solubility (kinetic) was at least 184 µg/mL.
Consider hirsutellide A, for which, in the series with M. tuberculosis H37Ra, the “MIC (M. tuberculosis H37Ra)” value was 6 to 12 µg/mL. Moreover, in the series with Plasmodium falciparum, the “IC50 (Plasmodium falciparum)” value is 2.8 µg/mL.
